ChEMBL document CHEMBL3217724, “Synthesis and evaluation of a series of benzothiophene acrylonitrile analogs as anticancer agents” (Medchemcomm, 2013)
Activity calls are given as the source filed them. No cut-off for these calls is given here.

Key:
LLC-PK1 [1] = test: Growth inhibition of pig LLC-PK1 cells expressing MDR1 by Alamar Blue assay; assay type: functional; conditions: Sus scrofa
Method in brief: (§1)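 Porcine epithelial L-MDR1 (P-gp expressing) cells and their non-expressing parent line were exposed to compound for 72 h. Viability was read with AlamarBlue dye and GI50 derived. P-gp expression was verified by Western blot with β-actin as loading control. The resistance ratio compares GI50 in MDR1 versus parent cells.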

[2] = Growth inhibition of human UO31 cells; assay type: functional; conditions: UO-31
Method in brief: (§2)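 NCI 60-cell-line panel, five-dose screen; GI50 is the molar concentration giving 50% growth inhibition.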

SK-MEL-28 = test: Growth inhibition of human SK-MEL-28 cells; assay type: functional
Method in brief: (§3)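 NCI 60-human-cancer-cell-line panel, five-dose screen after a preliminary screen. GI50 is the molar concentration giving 50% growth inhibition.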

MDA-MB-435 = test: Growth inhibition of human MDA-MB-435 cells; assay type: functional; method in brief: as §3
NCI-H322M = test: Growth inhibition of human NCI-H322M cells; assay type: functional; method in brief: as §3
[3] = Growth inhibition of human BT549 cells; assay type: functional; conditions: BT-549; method in brief: as §3
Tubulin (Homo sapiens) = Tubulin (Homo sapiens) (UniProt P68371+Q9H4B7+P0DPH7+P68366+Q13509+Q71U36+P04350+Q3ZCM7+P07437+P68363+Q9BQE3+Q6PEY2+Q13885+Q9BVA1+Q9BUF5); test: Inhibition of tubulin polymerization (unknown origin) after 1 hr; assay type: protein-complex assay
Method in brief: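 Purified tubulin was allowed to polymerize for 1 h with increasing concentrations of compound. Docetaxel and vinblastine were the stabilizing and destabilizing references.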

SNB-75 = test: Growth inhibition of human SNB75 cells; assay type: functional; method in brief: as §2
COLO 205 = test: Growth inhibition of human COLO205 cells; assay type: functional; method in brief: as §3
T47D = test: Growth inhibition of human T47D cells; assay type: functional; method in brief: as §2
KM12 = test: Growth inhibition of human KM12 cells; assay type: functional; method in brief: as §3
TK-10 = test: Growth inhibition of human TK10 cells; assay type: functional; method in brief: as §2
PC-3 [4] = test: Induction of apoptosis in human PC3 cells assessed as formation of mitotic castastrophe at 10 to 100 nM after 72 hrs by Hoechst 33342 staining; assay type: functional, cell-based
Method in brief: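 PC3 prostate cancer cells were treated 72 h at 10 and 100 nM. Nuclei were stained with Hoechst 33342 and visualized by fluorescence imaging.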

A549 = test: Growth inhibition of human A549 cells; assay type: functional; method in brief: as §3
[5] = Growth inhibition of pig LLC-PK1 cells by Alamar Blue assay; assay type: cell-based, Sus scrofa
Method in brief: (§4)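 Cell viability was read with AlamarBlue dye in 96-well format and GI50 values derived, to assess P-gp effects. Cells were P-gp-expressing NCI/ADR-Res ovarian cancer cells and L-MDR1 porcine epithelial cells, each with its non-expressing parent line. P-gp expression was confirmed by Western blot with β-actin as loading control. Resistance is the GI50 in the P-gp line over the GI50 in the parent line.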

HOP-62 = test: Growth inhibition of human HOP62 cells; assay type: functional; method in brief: as §3
ACHN = test: Growth inhibition of human ACHN cells; assay type: functional; method in brief: as §3
K562 = test: Growth inhibition of human K562 cells; assay type: functional; method in brief: as §3
SK-MEL-5 = test: Growth inhibition of human SK-MEL-5 cells; assay type: functional; method in brief: as §3
[6] = Growth inhibition of human RXF393 cells; assay type: functional; conditions: RXF 393; method in brief: as §3
786-0 = test: Growth inhibition of human 786-0 cells; assay type: functional; method in brief: as §3
SN12C = test: Growth inhibition of human SN12C cells; assay type: functional; method in brief: as §2
[7] = Growth inhibition of human EKVX cells; assay type: functional; method in brief: as §3
[8] = target: T1, Tubulin beta (Homo sapiens) (UniProt P68371+Q9H4B7+Q13509+P04350+Q3ZCM7+P07437+Q13885+Q9BVA1+Q9BUF5+A6NNZ2); test: Inhibition of tubulin beta in human PC3 cells assessed as chromosomal overduplication at 100 nM after 24 hrs by DAPI-staining based immunofluorescence assay; assay type: cell-based; conditions: PC-3
Method in brief: (§5)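 PC3 cells were treated 24 h at 100 nM, with docetaxel 100 nM for comparison. Tubulin immunofluorescence with DAPI nuclear counterstain was used to score chromosome overduplication and multiple spindle poles.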

[9] = Growth inhibition of human LOXIMVI cells; assay type: functional; conditions: LOX IMVI; method in brief: as §3
SNB-19 = test: Growth inhibition of human SNB19 cells; assay type: functional; method in brief: as §2
U-251 = test: Growth inhibition of human U251 cells; assay type: functional; method in brief: as §2
HT-29 = test: Growth inhibition of human HT-29 cells; assay type: functional; method in brief: as §3
PC-3 [10] = test: Growth inhibition of human PC3 cells after 72 hrs by Alamar Blue assay; assay type: functional; conditions: PC-3, 72 h
Method in brief: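 PC3 prostate cancer cells and docetaxel-resistant PC3-DR cells were exposed to drug for 72 hours in 96-well format. Viability was read with AlamarBlue dye and GI50 derived. Resistance is the GI50 in PC3-DR over the GI50 in parental PC3.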

DU-145 = test: Growth inhibition of human DU145 cells; assay type: functional; method in brief: as §3
SK-OV-3 = test: Growth inhibition of human SKOV3 cells; assay type: functional; method in brief: as §2
CCRF-CEM = test: Growth inhibition of human CCRF-CEM cells; assay type: functional; method in brief: as §3
[11] = Growth inhibition of human OVCAR8 cells by Alamar Blue assay; assay type: functional; conditions: OVCAR-8; method in brief: as §4
[12] = Growth inhibition of human NCI-ADR-RES cells; assay type: functional; method in brief: as §3
[13] = Growth inhibition of human OVCAR4 cells; assay type: functional; conditions: OVCAR-4; method in brief: as §3
[14] = Growth inhibition of human Hs578T cells; assay type: functional; conditions: Hs-578T; method in brief: as §3
HL-60(TB) = test: Growth inhibition of human HL-60(TB) cells; assay type: functional; method in brief: as §3
HCT-116 = test: Growth inhibition of human HCT116 cells; assay type: functional; method in brief: as §3
SR = test: Growth inhibition of human SR cells; assay type: functional; method in brief: as §2
MDA-MB-231 = test: Growth inhibition of human MDA-MB-231 cells; assay type: functional; method in brief: as §3
PC-3 [15] = test: Growth inhibition of human PC3 cells; assay type: functional; method in brief: as §3
NCI-H226 = test: Growth inhibition of human NCI-H226 cells; assay type: functional; method in brief: as §3
[16] = Growth inhibition of human SF539 cells; assay type: functional; conditions: SF-539; method in brief: as §3
A498 = test: Growth inhibition of human A498 cells; assay type: functional; method in brief: as §3
LLC-PK1 [17] = test: Resistance factor, ratio of GI50 for pig LLC-PK1 cells expressing MDR1 to GI50 for pig LLC-PK1 cells; design: species or system Sus scrofa; method in brief: as §1
PC-3 [18] = test: cells; conditions: Homo sapiens, PC-3, 72 h
[19] = target: T1, Tubulin beta (Homo sapiens); test: Inhibition of tubulin beta in human PC3 cells assessed as multiple spindle-poles formation at 100 nM after 24 hrs by DAPI-staining based immunofluorescence assay; assay type: cell-based; conditions: PC-3; method in brief: as §5
MCF7 = test: Growth inhibition of human MCF7 cells; assay type: functional; method in brief: as §3
Malme-3M = test: Growth inhibition of human MALME-3M cells; assay type: functional; method in brief: as §3
NCI-H522 = test: Growth inhibition of human NCI-H522 cells; assay type: functional; method in brief: as §3
M14 = test: Growth inhibition of human M14 cells; assay type: functional; method in brief: as §3
[20] = Growth inhibition of human HCC2998 cells; assay type: functional; conditions: HCC 2998; method in brief: as §3
NCI-H460 = test: Growth inhibition of human NCI-H460 cells; assay type: functional; method in brief: as §3
[21] = Growth inhibition of human SF295 cells; assay type: functional; conditions: SF-295; method in brief: as §3
SF-268 = test: Growth inhibition of human SF268 cells; assay type: functional; method in brief: as §3
SK-MEL-2 = test: Growth inhibition of human SK-MEL-2 cells; assay type: functional; method in brief: as §3
[22] = Growth inhibition of human HOP92 cells; assay type: functional; conditions: HOP-92; method in brief: as §3
SW-620 = test: Growth inhibition of human SW620 cells; assay type: functional; method in brief: as §2
NCI-H23 = test: Growth inhibition of human NCI-H23 cells; assay type: functional; method in brief: as §3
[23] = Growth inhibition of human OVCAR8 cells; assay type: functional; conditions: OVCAR-8; method in brief: as §3
CAKI-1 = test: Growth inhibition of human Caki1 cells; assay type: functional; method in brief: as §3
[24] = Growth inhibition of human HCT15 cells; assay type: functional; conditions: HCT-15; method in brief: as §3
[25] = Growth inhibition of human OVCAR5 cells; assay type: functional; conditions: OVCAR-5; method in brief: as §3
[26] = Growth inhibition of human OVCAR3 cells; assay type: functional; conditions: OVCAR-3; method in brief: as §3
PC-3 [27] = test: Induction of beta tubulin de-stabilization in human PC3 cells at 1 to 100 nM after 24 hrs by DAPI-staining based immunofluorescence assay; assay type: cell-based
Method in brief: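 PC3 cells were treated 24 h at 1, 10 and 100 nM, then immunostained for beta-tubulin with DAPI nuclear counterstain. Docetaxel (stabilizer) and vinblastine (destabilizer) at 10 nM served as references.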

RPMI-8226 = test: Growth inhibition of human RPMI8226 cells; assay type: functional; method in brief: as §3
[28] = Growth inhibition of P-gp expressing human NCI-ADR-RES cells by Alamar Blue assay; assay type: functional
Method in brief: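 72-h cytotoxicity in 96-well plates with AlamarBlue viability dye, giving GI50. Line 1 uses docetaxel-resistant PC3 prostate cells (PC3-DR), and line 2 uses NCI/ADR-Res ovarian cells. P-gp expression in both was confirmed by Western blot, with β-actin as the loading control.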

[29] = Growth inhibition of human MOLT4 cells; assay type: functional; conditions: MOLT-4; method in brief: as §3

SMILES: COc1cc(/C(C#N)=C/c2cc3ccccc3s2)cc(OC)c1OC
- GI50 (LLC-PK1 [1]): 11.7 nM
- GI50 [2]: 52.4 nM
- GI50 (SK-MEL-28): > 100 nM
- GI50 (MDA-MB-435): 23.5 nM
- GI50 (NCI-H322M): 51.7 nM
- GI50 [3]: 36.6 nM
- inhibition (Tubulin (Homo sapiens)): Dose-dependent effect
- GI50 (SNB-75): 41.5 nM
- GI50 (COLO 205): 46.9 nM
- GI50 (T47D): > 100 nM
- GI50 (KM12): 22.2 nM
- GI50 (TK-10): 36.3 nM
- Activity (PC-3 [4]): Active
- GI50 (A549): 41.2 nM
- GI50 [5]: 9.7 nM
- GI50 (HOP-62): 98.9 nM
- GI50 (ACHN): 73.2 nM
- GI50 (K562): 30.4 nM
- GI50 (SK-MEL-5): 34.4 nM
- GI50 [6]: 24.9 nM
- GI50 (786-0): 12.2 nM
- GI50 (SN12C): 68.4 nM
- GI50 [7]: 52.1 nM
- inhibition [8]: Active
- GI50 [9]: 48.7 nM
- GI50 (SNB-19): 44 nM
- GI50 (U-251): 50 nM
- GI50 (HT-29): 31.9 nM
- GI50 (PC-3 [10]): 8.6 nM
- GI50 (DU-145): 21.1 nM
- GI50 (SK-OV-3): 47.2 nM
- GI50 (CCRF-CEM): 25.1 nM
- GI50 [11]: 5.2 nM
- GI50 [12]: 27.5 nM
- GI50 [13]: > 100 nM
- GI50 [14]: 42.7 nM
- GI50 (HL-60(TB)): 24.4 nM
- GI50 (HCT-116): 49.4 nM
- GI50 (SR): 46.6 nM
- GI50 (MDA-MB-231): 33 nM
- GI50 (PC-3 [15]): 45 nM
- GI50 (NCI-H226): > 100 nM
- GI50 [16]: 24.8 nM
- GI50 (A498): 28.8 nM
- RatioGI50 (LLC-PK1 [17]): 1.2
- GI50 (PC-3 [18]): 7.6 nM
- inhibition [19]: Active
- GI50 (MCF7): 40.2 nM
- GI50 (Malme-3M): 23.3 nM
- GI50 (NCI-H522): 29.7 nM
- GI50 (M14): 37.9 nM
- GI50 [20]: 16.3 nM
- GI50 (NCI-H460): 35.9 nM
- GI50 [21]: 33.7 nM
- GI50 (SF-268): 46.7 nM
- GI50 (SK-MEL-2): 41.6 nM
- GI50 [22]: 17.9 nM
- GI50 (SW-620): 40.8 nM
- GI50 (NCI-H23): 52.3 nM
- GI50 [23]: 23.5 nM
- GI50 (CAKI-1): 51.4 nM
- GI50 [24]: 46.1 nM
- GI50 [25]: 61.5 nM
- GI50 [26]: 23 nM
- Activity (PC-3 [27]): Active
- GI50 (RPMI-8226): 28.6 nM
- GI50 [28]: 3.2 nM
- GI50 [29]: 39.7 nM
